From the EternaBench riboswitch data come the findings set out here.

The subject of the data set is MS2 coat protein. As to the kind of experiment: apparent Kd, MS2 coat protein; higher = weaker binding; RNA-MaP array; FMN 200 µM where present. A digest of the protocol:
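The apparent Kd comes from binding curves fitted cluster by cluster, filtered, and summarised as a median. Those curves followed SNAP-549-labelled MS2 coat protein from 0.7 or 1.5 nM, doubling to 3 µM, on Illumina sequencing-chip clusters where stalled E. coli RNA polymerase had transcribed the designs, without and then with constant ligand. The buffer was 100 mM Tris-HCl pH 7.5, 80 mM KCl, 4 mM MgCl2, BSA, DTT, yeast tRNA and Tween-20, and green signal was normalised to red-channel RNA signal and control-cluster median Fmax.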

Where [1] appears, read: designed as: OFF switch for flavin mononucleotide, no ligand.
[2] abbreviates: ligand present: flavin mononucleotide, designed as: OFF switch for flavin mononucleotide.
[3] abbreviates: designed as: ON switch for flavin mononucleotide, no ligand.
The mark [4] stands for this setting: ligand present: flavin mononucleotide, designed as: ON switch for flavin mononucleotide.

For orientation: apparent Kd means a dissociation constant that holds for the conditions of the assay. Take “GAGCGGUGAGCAGGAUAUCCACAUUGCCUCCUACAUGAGGAUCACCCAUGUGGAGAAGGGUUUAUAAGUUCGUGUAUACUCAAU”: the “apparent Kd” value by setting is: under setting [1], 10.5 nM; under setting [2], 10 nM. On to “UUCAAAUUCGUAGGAUAUGUAUAUAUUUUCUACAUGAGGAUCACCCAUGUUACCAUUUUUUAUUGACAGAAGGACGUAAUCUAA”, for which the “apparent Kd” value came out at 34.6 nM under setting [3] and 13.8 nM under setting [4]. As to “AUGGUUGUCGUAGGAUAUGUAGGAUAUUCCUACAUGAGGAUCACCCAUGUUCGCAUGGAAGAAGGACGGAAGGACGAUGACCAG”, the “apparent Kd” value under setting [3] is 452 nM and the “apparent Kd” value under setting [4] amounted to 163 nM. “GCAGGAUAAGUCAGGAUAUACCUAUGGAUACAUAGGUAGAAGGGACAUGAGGAUCACCCAUGUUACUCGCCUGC”: the “apparent Kd” value reads like this: under setting [1], 12.6 nM; under setting [2], 23.6 nM.

In the case of “GAGCGAAAGCUCAAUGUCGAUAGCAGAAGGACAUGUAAUCAUGAAAUAACAUGAGGAUCACCCAUGUAGGAUAUGCUAUCGACU”, the “apparent Kd” value runs as follows: under setting [1], 309 nM; under setting [2], 88.8 nM. Consider “GCUAAGGGAGGAUAUACAUGAGGAUCACCCAUGUAGUCGCUGCGUUUCAUUAUCCAAGGUAGAAGGCCCAAAAU”, for which the “apparent Kd” value is, setting by setting: under setting [1], 25.4 nM; under setting [2], 36 nM. On to “GGAUCGAAUGUGAGGAUAUGCUGGUCCUUGGAUCAGCAGAAGGCACAUGAGGAUCACCCAUGUGGUAACGGUCC”, for which the “apparent Kd” value under setting [2] worked out at 554 nM. As to “GGUACUCAAAGAGUACCACUACGAACAUGAGGAUCACCCAUGUAGGAUAUGCUACUCAAAGAGUAGCAGAAGGACAUGUGCCUA”, the “apparent Kd” value by setting is: under setting [1], 17.9 nM; under setting [2], 123 nM. On the same counts, the results for “CUUCUGUGAGGAUAUGUGAACCCGUGCCGAAAGGAUGGGAAACAGAAGGCACAUGAGGAUCACCCAUGUAAAAU” are 35.3 nM and 179 nM.

With “UUAAUUAUACAAGGAUAUCUAUCCUUAUCAAGACUUACAUGAGGAUCACCCAUGUUAAUAUAAUUAGAGAAGGUGUAAAUACAG”, the “apparent Kd” value is, setting by setting: under setting [3], 17.4 nM; under setting [4], 24.1 nM.

Regarding “GUAGCAUACCGAGGAUAUUCUUAUAAUAAAUAAACAUGAGGAUCACCCAUGUGGCGAAAGCCAAGGGAGAAGGCGGAAUGCUAC”, the “apparent Kd” value came to 87.7 nM under setting [3] and 20.1 nM under setting [4]. With “GGAUUACAUGAGGAUCACCCAUGUGAGGAUAUCGAUGUCCUCAGUCGAGUGCGGGACUCGAGAAGGCACUUGGA”, the “apparent Kd” value turned out to be 77 nM under setting [1] and 57.5 nM under setting [2]. For the sequence “CAAUUCCGAGGAUAUACAUGAGGAUCACCCAUGUCGGGCCUCAGCGUUUAGCGCCUAAGUAGAAGGUGGGUUUC”, the “apparent Kd” value by setting is: under setting [1], 42.9 nM; under setting [2], 40.4 nM.

For “GGGCUUUGGGAGAAGGUACAAUAAAUUAGGAGAACAUGAGGAUCACCCAUGUAAGGAUAUCCCAUGUUGUAUUAUGGUACAACC”, the “apparent Kd” value runs as follows: under setting [1], 519 nM; under setting [2], 273 nM. For “AUUUAGAGAGGAUAUAUAAAGUGAAACAUGAGGAUCACCCAUGUAAUUUUAUGGAUGUAAAUAGAAGGCUCAUUUU”, the “apparent Kd” value is, setting by setting: under setting [1], 38.2 nM; under setting [2], 29.4 nM. On the same counts, the results for “GGAUCUGCAGGAUAUAUAAAAUGGCGUGAUGGAUUGUCUGUACAUGAGGAUCACCCAUGUAGAAGGGCGUUCCA” are 29.1 nM and 58.3 nM.

As to “GCACGGUAUGUAGGAUAUGCAUAGCAUUGCUAUGCAGAAGGACAUGAGGAUCACCCAUGUAUGUAUUCCAUACUAAUCCCGUGU”, the “apparent Kd” value turned out to be 5.55 nM under setting [1] and 5.2 nM under setting [2]. On to “GCUAGUCAUGUCAGGAUAUGCAGAUCCUUGGAUCUGCAGAAGGGACAUGAGGAUCACCCAUGUGCCUAGCUAGC”, for which the “apparent Kd” value by setting is: under setting [1], 41 nM; under setting [2], 317 nM. Turning to “GUGGUCAGACAUGAGGAUCACCCAUGUGGAAUAAAUAAGGAGAAGGAUAUUAAAUAUAGGAUAUAUAAGAAGGUCUGGUUGGUG”, the “apparent Kd” value is 86.8 nM under setting [3] and 95.8 nM under setting [4]. On the same counts, the results for “CGCUACUACCAGAAGGACAUGAGGAUCACCCAUGUAGGAUAUGGGUUACAAGUUCCUGUGUAAAGAAACUACGCUACGUAUGCG” are 715 nM and 31.7 nM. As to “UUACUCAUGUAAGGAUAUGCAGCCGUUUCGGCUGCAGAAGGUACUAUAAUACAUGAGGAUCACCCAUGUCUAUAAACUAAAGAC”, the “apparent Kd” value was determined as 84.2 nM under setting [3] and 45.8 nM under setting [4]. In the case of “CAGUACUGAGGAUAUACAUGAGGAUCACCCAUGUGUUCCAGCUAGGAAACUAGCAAAGGUAGAAGGCAGUACUG”, the “apparent Kd” value came to 23.8 nM under setting [1] and 521 nM under setting [2]. Regarding “GCAGGACAUGAGGAUCACCCAUGUUCAAAAUAUAGAGGAUAUGGAUACGGUAUAUCCGAACCAGAAGGCUACCUGC”, the “apparent Kd” value runs as follows: under setting [3], 14.6 nM; under setting [4], 14 nM. “GACGAACAUGAGGAUCACCCAUGUAAAGACGUACAAGGAUAUGUGUGGAAACCGUACUAUACAGAAGGUGUCUGUC”: the “apparent Kd” value is, setting by setting: under setting [3], 53.5 nM; under setting [4], 25.5 nM.

With “CCCAAACUUGGGCUUGGUUGUGCAUAGGAUAUCCUUGGACAUGAGGAUCACCCAUGUACAACUGUGGAGAAGGGUGCAGGACCU”, the “apparent Kd” value runs as follows: under setting [3], 39.1 nM; under setting [4], 16.4 nM. Regarding “GAGAAGUCAGGAUAUGCUGCUCGUCACUUGCGUGAUGAGUAGCAGAAGGGACAUGAGGAUCACCCAUGUGGAAA”, the “apparent Kd” value under setting [1] was found to be 107 nM and the “apparent Kd” value under setting [2] was found to be 202 nM. As for “GUAGCUCCUGACAUGAGGAUCACCCAUGUUCAAUUAUUAAAUCAGGAUAUCGGCUAGAAACUAGCCGAGAAGGGAUAUGCUACU”, the “apparent Kd” value turned out to be 5.13 nM under setting [3] and 5.97 nM under setting [4]. In the case of “ACAUGAGGAUCACCCAUGUGUACAUAGGAUAUUGAGGAUUAGGGAUAAAGUGAAGAGAUUGCCCACAAGAAGGAUGAAAGUGUU”, the “apparent Kd” value reads like this: under setting [3], 9.82 nM; under setting [4], 8.82 nM.

As for “GGAAAACAUGAGGAUCACCCAUGUGAGGAUAUCGAUGUCCAAAAAAAGGUGCGGGACUCGAGAAGGCACUUGGA”, the “apparent Kd” value is, setting by setting: under setting [1], 55.6 nM; under setting [2], 47 nM. Consider “ACAUGAGAGAUAGGAUAUCUUGUACCUACAUGUGACAUGAGGAUCACCCAUGUGGUAAGUAUGAGGGAGAAGGGUCAGAUAUGU”, for which the “apparent Kd” value under setting [3] is 57.9 nM and the “apparent Kd” value under setting [4] is 55.9 nM. Take “AAAUUCAGAGGAUAUGCGCAUAGAUAAGACUUUUUUUCUUAACAUGAGGAUCACCCAUGUAGAAGGCUGUAAUA”: the “apparent Kd” value by setting is: under setting [1], 18.4 nM; under setting [2], 16.7 nM.

“UAUACUAGAUAGGAUAUACUUUAUUUUUUUUUCGUAGAAGGAUCUACAUGAGGAUCACCCAUGUUAACAGCAGU”: the “apparent Kd” value is, setting by setting: under setting [1], 74.1 nM; under setting [2], 53.9 nM.

As for “CCCACGAAAGUCGAACGAUGAUGGAGAAGGAGUAUAACAUGACAUGAGGAUCACCCAUGUGCCAACUAGGAUAUCCAUCAUGGG”, the “apparent Kd” value reads like this: under setting [1], 9.72 nM; under setting [2], 8.55 nM. With “GCCGUAAAUGUGAGGAUAUACCUAUGGAUACAUAGGUAGAAGGCACAUGAGGAUCACCCAUGUUCUCAAUCGGC”, the “apparent Kd” value runs as follows: under setting [1], 179 nM; under setting [2], 930 nM.

Take “CGUUAUGAUAAAGGAUAUAUAAUAGAUAUACAUGAGGAUCACCCAUGUUACAUGGAUUCAAAUUUAUAGAAGGUUAUCCUAUCG”: the “apparent Kd” value runs as follows: under setting [1], 36 nM; under setting [2], 22.6 nM.

“ACCUUACAUGAGGAUCACCCAUGUCAGGAUAUCUCGGGCGGCCAAGGGCCGGCCGCCCAGAGAAGGGACGAGGA”: the “apparent Kd” value by setting is: under setting [1], 14.5 nM; under setting [2], 13.7 nM. Take “GUAUUAAAGAUCCAUUUAUACAACAUGAGGAUCACCCAUGUGCAGGAUAUCGUGUGUUUUAUAUUCGAGAAGGGCAAAUUCAUU”: the “apparent Kd” value came to 50.7 nM under setting [1] and 105 nM under setting [2]. “UGUAUGGACAGAGGAUAUACGGAUAGGAUCUACUAUCUUCUUCAAAUAACAUGAGGAUCACCCAUGUAGAAGGCUGUCCAUACU”: the “apparent Kd” value worked out at 16.1 nM under setting [1] and 35.1 nM under setting [2]. On to “CAAUGGUUCCUUAUACUCUCGUCACAUGAGGAUCACCCAUGUAGAAGGCAGCCGGGCUGUCAGGCUGAGGAUAUACAUUUAAAA”, for which the “apparent Kd” value runs as follows: under setting [1], 17.8 nM; under setting [2], 54.9 nM.

Take “GAUUGACAUGAGGAUCACCCAUGUGAGGAUAUCGGCCGGACCUUGUUAGCUUCCAUCGCGAGAAGGUACAUAGG”: the “apparent Kd” value by setting is: under setting [1], 18.9 nM; under setting [2], 18.4 nM. In the case of “AUCAGCUCGUCAGGAUAUACGUCACUUCGUCAGCAGUGUGGUAAGAUCACAUGAGGAUCACCCAUGUAGAAGGGACGAGCUGAU”, the “apparent Kd” value came to 85.7 nM under setting [1] and 310 nM under setting [2]. On to “ACUGACAUGAGGAUCACCCAUGUCUUGAAUAGGUCAAAUUCACAGGAUAUGCGCUUUGACAGGGCGCAGAAGGGUGAUGCAAUG”, for which the “apparent Kd” value worked out at 70.2 nM under setting [3] and 11.8 nM under setting [4]. As for “UGUUUUCAUGUAGGAUAUGCUUGUCGUAGAUACGCAGAAGGACAUGAGGAUCACCCAUGUUAAUGCGACAGAGUAUAGAUUCUU”, the “apparent Kd” value under setting [1] turned out to be 15.3 nM and the “apparent Kd” value under setting [2] turned out to be 20.6 nM. For “GAUCCGGUCAAGAGGAUUUUGGAGUGAGAAGGGAGGCUGCUACAUGAGGAUCACCCAUGUGAUACUCAGGAUAUUAGUCUACUA”, the “apparent Kd” value runs as follows: under setting [3], 215 nM; under setting [4], 155 nM. Consider “GUAAACCGGUGAGGAUAUUUAUAAUAGAGCUUUAUGAUAUACAUGAGGAUCACCCAUGUUACUUUAAAGAAGGCAUCGGAAAUG”, for which the “apparent Kd” value under setting [1] was 21.4 nM and the “apparent Kd” value under setting [2] was 17.2 nM. In the case of “UUAUUCAGAGGAUAUGCGCAUAGAUAAGACUUUUUUUCUUAACAUGAGGAUCACCCAUGUAGAAGGCUGUAAUU”, the “apparent Kd” value under setting [1] stood at 18.4 nM and the “apparent Kd” value under setting [2] turned out to be 18.7 nM. On to “UUGGACGUCGUAGGAUAUGUAGGAUAUUCCUACAUGAGGAUCACCCAUGUUGACAAGGAAGAAGGACAGAAGGACGAUGUCCAU”, for which the “apparent Kd” value is, setting by setting: under setting [3], 5.37 nM; under setting [4], 3.37 nM.

Regarding “AAGUGUAUAGGAUAUGCGUGGAAAAGGUGUAUUCACCAGCGACAUGAGGAUCACCCAUGUAGAAGGGUAUGUAA”, the “apparent Kd” value by setting is: under setting [1], 94.6 nM; under setting [2], 54.5 nM.
